Screening results: PubChem BioAssay, The Scripps Research Institute Molecular Screening Center
This is a sample that favours compounds with a hit; in the whole collection about 1.2% have one here.
IDE cell inh: inhibits human insulin-degrading enzyme in HEK cells | P14735 | FAbetaB cleavage, fluorescence polarization | inhibition, % at 5.59 µM | 320,000 tested, 0.41% active;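 active = percent inhibition above the average of all tested compounds plus 3 SD, set per screening campaign, cut at about 16% in these data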;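 also: IDE supplied by intact live HEK cells; FP after avidin binding of uncleaved biotin substrate so inhibition keeps polarization high; 0% = DMSO wells and 100% = 60 µM reference IDE inhibitor Ii1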
PREPL inhibitor: inhibitors of human prolyl oligopeptidase-like enzyme PREPL. Q4J6C6. recombinant PREPL, fluorescence polarization activity-based probe. inhibition, % at 5.96 µM. 320,000 tested, 0.68% active. AID 2751; in the data active = inhibition above about 43%;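 also: 0% = enzyme with DMSO and 100% = wells lacking enzyme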
ARFGAP1 inhibitor: inhibits rat ARF GTPase activating protein 1; inhibition, % at 16.5 µM; 360,000 tested, 0.26% active; AID 651572; Arfgap1-stimulated ARF1 GTP hydrolysis, GDP FP detection; Q62848;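 active = inhibition above a per-plate limit, mean inhibition of low control wells plus 3 SD, cut at about 25% in these data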;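 also: 0% = DMSO wells with enzyme and 100% = wells lacking Arfgap1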
Target sequence (Q62848 1-136 limits assumed): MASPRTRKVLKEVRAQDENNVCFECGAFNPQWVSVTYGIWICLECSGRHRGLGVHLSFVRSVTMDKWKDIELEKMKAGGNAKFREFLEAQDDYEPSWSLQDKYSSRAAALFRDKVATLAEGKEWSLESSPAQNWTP
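System: truncated rat Arfgap1 GAP domain / Medium: HEPES-based buffer, pH 7.5 / Also added: N-terminally truncated human ARF1-GTP substrate / Incubation: enzyme reaction 120 min at 25 °C after 20 min preincubation / Measured by: FP of antibody-bound GDP Alexa 633 tracer, ex 620/em 688 nm / Replicates: singlicate, each compound tested once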
ASAP1 GAP inh: ASAP1 ArfGAP inhibition; ASAP1-stimulated ARF1 GTP hydrolysis, GDP FP detection; Q9ULH1; AID 624377; 360,000 tested, 0.19% active; inhibition, % at 16.5 µM; in the data active = inhibition above about 25%;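 also: 0% = vehicle with enzyme and substrate and 100% = no enzyme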
IDE cell activ: activators of human insulin-degrading enzyme in cells. HEK cells, FAbeta-B cleavage, fluorescence polarization; 0% vehicle, 100% cell-free pure enzyme wells. AID 493087. P14735. activation, % at 5.96 µM. 340,000 tested, 0.073% active;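 active = activation above the mean of all tested compounds plus 3 SD, set per screening campaign, cut at about 17% in these data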
ASAP1 GAP conf: confirmation of human ASAP1 inhibitors; 620 tested, 37% active; shares compounds with ASAP1 GAP inh; inhibition, % at 16.5 µM; ASAP1-stimulated Arf1 GTPase, GDP fluorescence polarization;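 active = mean inhibition over triplicates exceeds the hit threshold derived for the earlier primary screening run, cut at about 25% in these data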
ARFGAP1 inh conf: confirmation of rat ARFGAP1 inhibitors; ARFGAP1-stimulated ARF1 GTP hydrolysis, GDP tracer FP; AID 651608; inhibition, % at 16.5 µM; 890 tested, 30% active; shares compounds with ARFGAP1 inhibitor;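 active = average inhibition over triplicates above the hit cutoff set in the earlier primary screen, cut at about 25% in these data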;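 also: 0% = Arfgap1 plus ARF1-GTP with DMSO and 100% = wells lacking Arfgap1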
Target sequence (Q62848 whole entry, looked up): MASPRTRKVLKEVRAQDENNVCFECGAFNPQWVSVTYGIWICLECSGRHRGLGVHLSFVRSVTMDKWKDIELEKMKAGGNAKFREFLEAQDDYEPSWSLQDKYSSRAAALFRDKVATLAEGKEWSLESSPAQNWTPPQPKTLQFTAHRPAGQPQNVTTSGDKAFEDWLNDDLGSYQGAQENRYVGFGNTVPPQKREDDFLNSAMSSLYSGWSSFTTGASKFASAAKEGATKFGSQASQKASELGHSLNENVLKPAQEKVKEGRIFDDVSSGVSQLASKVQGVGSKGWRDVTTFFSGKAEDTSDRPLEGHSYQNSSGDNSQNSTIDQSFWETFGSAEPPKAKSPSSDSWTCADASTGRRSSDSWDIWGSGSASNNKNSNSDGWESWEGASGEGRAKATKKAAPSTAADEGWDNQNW
The depositor's hits bear a star.

How did c1ccc2c(N3CCCCC3)ncnc2c1 do in these assays?
IDE cell inh: 8.7; PREPL inhibitor: 7.0; ARFGAP1 inhibitor: 27.0*; ASAP1 GAP inh: -4.9; IDE cell activ: -0.8; ARFGAP1 inh conf: -2.0

How did COc1ccc(OCC(=O)Nc2ccc(N3CCN(C(=O)c4ccco4)CC3)cc2)cc1 do in these assays?
IDE cell inh: 0.6; PREPL inhibitor: 25.6; ARFGAP1 inhibitor: -3.5; ASAP1 GAP inh: 4.0; IDE cell activ: 1.6

What do the screens show for `Cc1cc(-c2cc(NC=O)c3ncc(-c4cccc(C(=O)NCCN(C)C)c4)n3c2)cc(C)c1O`?
ARFGAP1 inhibitor: 27.4*; ASAP1 GAP inh: 13.9; ARFGAP1 inh conf: 58.3*

What do the screens show for `C/C(=N/NS(=O)(=O)c1ccc(C)cc1)c1ccc(NC(=O)C(F)(F)F)cc1`?
IDE cell inh: 1.1; PREPL inhibitor: -2.0; ARFGAP1 inhibitor: 2.4; ASAP1 GAP inh: 25.2*; IDE cell activ: 4.1; ASAP1 GAP conf: 7.8

How did O=C(N/N=C/c1ccc2c(c1)OCO2)c1ccc(NC(=O)c2ccc(F)cc2)cc1 do in these assays?
IDE cell inh: 3.7; PREPL inhibitor: 17.4; ARFGAP1 inhibitor: 24.7*; ASAP1 GAP inh: 16.4; IDE cell activ: 0.3; ARFGAP1 inh conf: 14.6

Results for CN(c1ccc(F)cc1)S(=O)(=O)c1ccc(Cl)c(C(=O)NCc2ccco2)c1 ?
IDE cell inh: -1.3; PREPL inhibitor: -0.3; ARFGAP1 inhibitor: 1.0; ASAP1 GAP inh: -9.8; IDE cell activ: 0.5

Results for CCCCCCCC(=O)NNC(=O)Cc1ccccc1 ?
IDE cell inh: 1.6; PREPL inhibitor: 0.7; IDE cell activ: 7.0

How did Cc1[nH]c2c(C)cccc2c1CCNC(=O)c1ccc2c(c1[N+](=O)[O-])C(=O)c1ccccc1C2=O do in these assays?
IDE cell inh: 1.5; PREPL inhibitor: 26.4; ARFGAP1 inhibitor: 25.6*; ASAP1 GAP inh: -8.7; IDE cell activ: 3.8; ARFGAP1 inh conf: 11.1

What do the screens show for `Cc1ccc(-n2c(=O)cc(N3CCC(C)CC3)[nH]c2=O)cc1`?
IDE cell inh: 3.4; PREPL inhibitor: 6.7; ARFGAP1 inhibitor: 26.0*; ASAP1 GAP inh: 11.5; IDE cell activ: 0.8; ARFGAP1 inh conf: 2.9

What do the screens show for `O=C(Nc1ccc2c(c1)OCCO2)c1ccccc1Cl`?
ARFGAP1 inhibitor: 0.2; ASAP1 GAP inh: 1.4

What do the screens show for `CCC(=O)c1ccc(OC(=O)C2CCN(C3=NS(=O)(=O)c4ccccc43)CC2)cc1`?
IDE cell inh: 2.1; PREPL inhibitor: 5.5; ARFGAP1 inhibitor: -2.6; ASAP1 GAP inh: 26.7*; IDE cell activ: 0.4; ASAP1 GAP conf: 8.9

Results for CC(CCC(=O)NN)C1CCC2C3CCC4CC(O)CCC4(C)C3CCC12C (configuration not stated) ?
ARFGAP1 inhibitor: 11.1; ASAP1 GAP inh: -7.1; IDE cell activ: 4.3

How did COc1cccc(-n2c(SCC(=O)NCC3CCCO3)nc3c(c2=O)SCC3)c1 (configuration not stated) do in these assays?
IDE cell inh: 0.4; PREPL inhibitor: 2.5; ARFGAP1 inhibitor: -1.7; ASAP1 GAP inh: 8.6; IDE cell activ: 1.5

What do the screens show for `O=C(O)CN1C(=O)C=CC1=O`?
ARFGAP1 inhibitor: 9.0; ASAP1 GAP inh: -1.2

How did Cc1cccc(NC(=O)CCc2nc3sc4c(c3c(=O)[nH]2)CCCC4)c1 do in these assays?
IDE cell inh: -2.0; PREPL inhibitor: 13.0; ARFGAP1 inhibitor: 4.4; ASAP1 GAP inh: 8.0; IDE cell activ: -12.8

What do the screens show for `O=C(COc1ccc(/C=N/NC(=O)c2cc3ccccc3o2)cc1Br)Nc1ccccc1`?
IDE cell inh: -5.7; PREPL inhibitor: -2.2; ARFGAP1 inhibitor: 16.8; ASAP1 GAP inh: 75.5*; IDE cell activ: 4.4; ASAP1 GAP conf: 83.7*

How did O=C(COC(=O)c1ccc(O)cc1)Nc1cc(S(=O)(=O)N2CCCCCC2)ccc1Cl do in these assays?
ARFGAP1 inhibitor: 26.4*; ASAP1 GAP inh: -3.4; ARFGAP1 inh conf: 0.6

Results for CCOc1ccc(C(=O)Nc2cc(-c3nc4ccccc4[nH]3)ccc2Cl)cc1[N+](=O)[O-] ?
IDE cell inh: 1.2; PREPL inhibitor: -11.4; ARFGAP1 inhibitor: 109.4*; ASAP1 GAP inh: 68.5*; IDE cell activ: -9.2; ASAP1 GAP conf: 123.2*; ARFGAP1 inh conf: 151.3*

Results for CC(C)C(=O)N1CCN(c2nc(-c3ccc(Cl)cc3)cs2)CC1 ?
IDE cell inh: 3.9; PREPL inhibitor: 22.5; ARFGAP1 inhibitor: 0.7; ASAP1 GAP inh: 1.4; IDE cell activ: -7.7

What do the screens show for `O=C(c1ccc(S(=O)(=O)NCc2ccco2)cc1)N1CCCC1`?
IDE cell inh: -3.9; PREPL inhibitor: 4.9; ARFGAP1 inhibitor: 3.4; ASAP1 GAP inh: -5.3; IDE cell activ: 6.7

How did CNC(=S)N(CCc1c(C)[nH]c2ccc(C)cc12)Cc1cccs1 do in these assays?
IDE cell inh: 3.9; PREPL inhibitor: 0.8; ARFGAP1 inhibitor: 9.7; ASAP1 GAP inh: 26.1*; IDE cell activ: 1.7; ASAP1 GAP conf: 20.7

What do the screens show for `COc1ccc(CCn2c(S)nc3ccccc3c2=O)cc1`?
IDE cell inh: 3.3; PREPL inhibitor: 9.1; ARFGAP1 inhibitor: 2.6; ASAP1 GAP inh: 0.5; IDE cell activ: -5.5

What do the screens show for `COc1ccc(-c2[nH]ncc2/C=N\NC(=O)c2ccc(Br)o2)cc1OC`?
IDE cell inh: 7.0; PREPL inhibitor: 8.1; ARFGAP1 inhibitor: 19.4; ASAP1 GAP inh: 25.2*; IDE cell activ: 4.4; ASAP1 GAP conf: 17.4

Results for CC(OC(=O)c1cc2c(s1)CCCCC2)C(=O)NC(N)=O (configuration not stated) ?
IDE cell inh: -7.3; PREPL inhibitor: -5.1; ARFGAP1 inhibitor: 28.4*; ASAP1 GAP inh: -11.6; IDE cell activ: 6.6; ARFGAP1 inh conf: -3.6

How did Cc1ccc(C(=O)NCC2CCCO2)cc1S(=O)(=O)N1CCCCC1 (configuration not stated) do in these assays?
IDE cell inh: -3.6; PREPL inhibitor: -2.4; ARFGAP1 inhibitor: -6.1; ASAP1 GAP inh: 3.7; IDE cell activ: -0.1

Results for O=c1c2c3c(sc2n(CCN2CCOCC2)c(=O)n1C1CCCCC1)CCCCC3 ?
ARFGAP1 inhibitor: 4.3; ASAP1 GAP inh: 0.1

How did COC(=O)c1ccc(COc2ccc(/C=C(\C#N)c3nc4ccccc4[nH]3)cc2OC)o1 do in these assays?
IDE cell inh: 3.3; PREPL inhibitor: 4.8; ARFGAP1 inhibitor: 61.1*; ASAP1 GAP inh: 35.5*; IDE cell activ: -6.2; ASAP1 GAP conf: 78.4*; ARFGAP1 inh conf: 108.3*

Results for Cc1ccc(-c2[nH]nc(N)c2N=Nc2ccccc2C)cc1 ?
IDE cell inh: 3.5; PREPL inhibitor: 17.8; ARFGAP1 inhibitor: 19.2; ASAP1 GAP inh: 27.0*; IDE cell activ: 11.0; ASAP1 GAP conf: 20.3
